Screens: PubChem, The Scripps Research Institute Molecular Screening Center
Most compounds without a hit are left out; they make up all but 2.7% or so of the library.
SIAE primary: human SIAE inhibitors, primary screen, biochemical, fluorescence polarization, FP-Rh probe, 1536-well HTS. 370,000 tested, 0.69% active. inhibition, % at 9.66 µM. Sialate O-acetylesterase (Homo sapiens), Q9HAT2. SIAE FP-Rh probe binding;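 active = inhibition above a cutoff: mean of compounds within the control limits plus 3 SD of those, cut at about 17% in these data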
Target sequence (Q9HAT2 whole entry, looked up): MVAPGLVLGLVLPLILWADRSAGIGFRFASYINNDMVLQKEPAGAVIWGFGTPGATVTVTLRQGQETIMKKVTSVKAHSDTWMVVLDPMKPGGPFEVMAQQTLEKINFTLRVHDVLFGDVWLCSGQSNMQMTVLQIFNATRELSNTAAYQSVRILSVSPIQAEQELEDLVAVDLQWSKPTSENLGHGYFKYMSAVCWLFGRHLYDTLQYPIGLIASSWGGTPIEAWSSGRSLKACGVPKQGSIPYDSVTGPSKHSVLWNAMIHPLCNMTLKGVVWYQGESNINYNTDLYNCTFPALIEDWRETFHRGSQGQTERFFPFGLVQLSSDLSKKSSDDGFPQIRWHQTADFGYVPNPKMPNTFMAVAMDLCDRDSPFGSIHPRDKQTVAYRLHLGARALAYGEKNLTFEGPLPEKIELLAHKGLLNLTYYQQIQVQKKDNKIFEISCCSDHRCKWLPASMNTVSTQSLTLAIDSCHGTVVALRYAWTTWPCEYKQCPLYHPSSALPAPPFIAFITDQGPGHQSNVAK
PRMT1 inh: PRMT1 methyltransferase inhibitors, primary screen, biochemical, fluorescence polarization | Protein arginine N-methyltransferase 1 (Homo sapiens), Q99873 | recombinant PRMT1, activity-based probe fluorescence polarization | inhibition, % at 2.79 µM | 370,000 tested, 1.3% active | AID 652257, 2013;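 active = inhibition above about 21% made by adding two undisclosed values, limit read from the data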
TCR CD3 inh: inhibitors of human TCR-CD3 interaction, primary screen, biochemical, fluorescence, TAMRA-labeled TCR probe. inhibition, % at 9.4 µM. 360,000 tested, 0.37% active; in the data active = inhibition above about 19%;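 note: recombinant mutant TCR 2C K166C tagged with TAMRA read by polarization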
HTRA1 inh: HTRA1 serine protease inhibitors, primary screen, biochemical, fluorescence polarization, HTS; Q92743; recombinant HTRA1, FP-rhodamine activity-based probe; inhibition, % at 5.96 µM; 340,000 tested, 0.5% active; in the data active = inhibition above about 36%
mABHD4 FP: ABHD4 inhibitors, primary screen, biochemical, fluorescence polarization, mouse; 370,000 tested, 0.54% active; purified mABHD4, FP-Rh probe fluorescence polarization; inhibition, % at 8.92 µM; AID 720543, 2013;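 active = inhibition exceeding the mean over every tested compound plus 3 SD, cut at about 30% in these data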
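Assay system: Wild-type mouse ABHD4 protein | Medium: HEPES pH 7.0 buffer, 150 mM NaCl, 0.01% Pluronic F-127 | Incubation: Enzyme–compound pre-incubation 45 min, then probe 60 min, both 25 °C | Technique: Fluorescence polarization with parallel and perpendicular emission, 525/598 nm | Evaluation: % inhibition of FP-Rh probe binding versus controls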
mABHD4 conf: ABHD4 inhibitors, retest, confirmation, biochemical, fluorescence polarization, mouse | shares compounds with mABHD4 FP | purified mABHD4, FP-Rh probe fluorescence polarization | inhibition, % at 8.92 µM | 1,800 tested, 55% active | AID 720658, 2013;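 active = mean inhibition across replicates above the hit cutoff set in the primary screen, cut at about 30% in these data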
Large screens that a line does not name were inactive (follow-up assays come after a bar, where shown); ! = not confirmed by another sample.

O=C(OC12CCCN(C1)/C(=C/c1cccc(Cl)c1)C2)C1CCCCC1 (stereo not given)	none (no result: TCR CD3 inh, HTRA1 inh)
Cn1c(-c2ccsc2)c(-c2cccs2)c2cc(-c3ccc4cc[nH]c4c3)ccc21	mABHD4 FP 35 | mABHD4 conf 40
CC(=O)C1=C(C)N(Cc2ccc(Br)cc2)C(=S)NC1c1cccc(F)c1 (stereo not given)	none (no result: HTRA1 inh)
COc1cc2[nH]c3c(Cl)ncnc3c2cc1OC	none
O=C(CC1CCCC1)Nc1ccc(Br)cc1	none
O=[N+]([O-])c1ccc(CN2CCOCCOCCN(Cc3ccc([N+](=O)[O-])cc3Cl)CCOCC2)c(Cl)c1	none (no result: TCR CD3 inh, HTRA1 inh)
O=C(CCNC(=O)c1ccccc1)NNC(=O)c1ccccc1Br	none
COc1ccc(S(=O)(=O)/N=C2/NC(=O)/C(=C\c3cc(OC)c(OC)cc3[N+](=O)[O-])S2)cc1	none
NC(=O)c1nsc(C(=O)N(CC(=O)NCc2ccccc2)c2cccc(F)c2)c1N	none
O=c1c2cc3c(=O)n(-c4ccccc4O)c(=O)c3cc2c(=O)n1-c1ccccc1O	mABHD4 FP 30 | mABHD4 conf inactive
COC(=O)C1=C(C)N(Cc2ccc(C(F)(F)F)cc2)C(=NCc2ccccc2)NC1c1cccc(Cl)c1 (stereo not given)	mABHD4 FP 36.7 (no result: HTRA1 inh) | mABHD4 conf 44.3
CC(=O)N1CCC(C(=O)Nc2cc(S(=O)(=O)N3CCCCC3)ccc2C)CC1	none
Cc1cccc2c(N=Nc3ccc(S(=O)(=O)Nc4ccc(Cl)cc4)cc3[N+](=O)[O-])c(O)[nH]c12	mABHD4 FP 40 | mABHD4 conf 38
O=C1NC(=O)/C(=C\c2ccc(O)cc2O)S1	mABHD4 FP 30 | mABHD4 conf inactive
CCCCNc1c(-c2ccc(OC)c(SC3CCCCC3)c2)nc2ccc(C)cn12	mABHD4 FP 33! | mABHD4 conf 37
CC(C)Oc1ccc(CN2CCC2(C)C(=O)Nc2cccc3cccnc23)cc1 (stereo not given)	none (no result: HTRA1 inh)
COc1ccc(/C=N/NC(=S)Nc2ccccc2[N+](=O)[O-])cc1O	mABHD4 FP 44.2 | mABHD4 conf inactive
O=[N+]([O-])c1ccc(NN=Cc2ccc(O)cc2O)nc1	mABHD4 FP 30 | mABHD4 conf 30
CC1(C)Cc2c(c(-c3ccco3)[nH]c(=O)c2C#N)CS1	PRMT1 inh 74, mABHD4 FP 30 | mABHD4 conf inactive
Cc1ccc(C)c(OCC(O)CNC2CCCC2)c1 (stereo not given)	mABHD4 FP 38 | mABHD4 conf inactive
Cn1c(SCC(=O)N/N=C/c2ccccn2)nnc1-c1ccccc1	none
CC(C)N1CC2(CC(c3ccccc3C(F)(F)F)=NO2)CN1C(=O)c1ccc(C(C)(C)C)cc1 (stereo not given)	mABHD4 FP 53 | mABHD4 conf 43
Cn1ccc(-c2ccccc2)n1	none
Cc1cccc(NC(=O)CN2C(=O)S/C(=C\c3ccc(O)c([N+](=O)[O-])c3)C2=O)c1	mABHD4 FP 34 | mABHD4 conf 60
COc1ccc(CCNC(=O)Cc2ccsc2)cc1	none
COC(=O)C1=C(C)N(Cc2ccc(C(F)(F)F)cc2)C(=NCc2ccccc2)NC1c1ccccc1 (stereo not given)	mABHD4 FP 33.2 (no result: HTRA1 inh) | mABHD4 conf 48.2
O=C(/C=C/Nc1ccc(Nc2ccccc2)cc1)c1cccs1	mABHD4 FP 34 | mABHD4 conf inactive
CN(c1ccccc1)c1ccc(/C=C(\CCC(=O)O)c2nc3ccccc3s2)cc1[N+](=O)[O-]	mABHD4 FP 68.6 | mABHD4 conf 61.9
O=C1S/C(=C\c2ccc(O)c([N+](=O)[O-])c2)C(=O)N1c1ccccc1Cl	mABHD4 FP 55 | mABHD4 conf 44
COc1cc(/C=C2\SC(=O)N(c3cccc(Cl)c3)C2=O)cc([N+](=O)[O-])c1O	mABHD4 FP 37 | mABHD4 conf 41
Cc1ccc(NCc2cccc(B(O)O)c2)cc1	mABHD4 FP 59 | mABHD4 conf 61
CC(=O)c1ccc(NC(=O)CSc2nnc(-c3ccco3)c(-c3ccco3)n2)cc1	PRMT1 inh 73, mABHD4 FP 45 | mABHD4 conf 30
Cc1ccccc1NS(=O)(=O)c1ccc(C(=O)NCCCN2CCOCC2)cc1	none
O=C(CNc1ccc2ccccc2c1)N/N=C/c1ccccn1	mABHD4 FP 39 (no result: HTRA1 inh) | mABHD4 conf inactive
CCCC1=Nc2cc(C(=O)N3CCCC3)ccc2Sc2ccc(C)cc21	mABHD4 FP 32 | mABHD4 conf inactive
O=C1C=C(Nc2ccccc2O)c2ccccc2C1=O	mABHD4 FP 48 | mABHD4 conf inactive
Cc1ncc([N+](=O)[O-])n1S(=O)(=O)c1ccc2c(c1)OCCO2	none
CCOC(=O)NC1(NCC(C)C)Oc2ccccc2O1	mABHD4 FP 33 | mABHD4 conf inactive
CN(C(=O)CSc1ccc2c(c1)OCCO2)c1ccccc1	none
COc1ccc(NC(=O)C(c2cc3c(cc2[N+](=O)[O-])OCO3)N(C)Cc2ccccc2)cc1 (stereo not given)	mABHD4 FP 67 | mABHD4 conf inactive
COc1ccc2ccccc2c1C1CC(=O)N2CN(C3CCCCC3)CSC2=C1C#N (stereo not given)	none
CC(=O)Nc1ccc(C(=O)CN2C(=O)NC3(CCCCCC3)C2=O)c(F)c1	none
O=C(NCCc1ccccc1)c1ccc2c(=O)[nH]c3c(C(=O)NCC4CCCO4)sc(=S)n3c2c1 (stereo not given)	mABHD4 FP 50.0 | mABHD4 conf 36.1
CC(=O)N1CCN(c2ccc(NCc3ccc(Br)o3)cc2)CC1	mABHD4 FP 38 | mABHD4 conf inactive
O=C(NCC1CCCO1)c1sc(=S)n2c1[nH]c(=O)c1ccc(C(=O)N3CCCCC3)cc12 (stereo not given)	none
CC(=O)Nc1cccc(NC(=O)CCNC(=O)c2ccccc2)c1	none
COc1ccc(N2CCN(CC(=O)c3ccccc3)CC2)cc1	none
Cc1[nH]c(C)c2c(=O)n(Cc3ccccc3Cl)ncc12	none (no result: HTRA1 inh)
CCOC(=O)C1CSCCS(=O)(=O)N1Cc1ccc(F)cc1 (stereo not given)	none (no result: HTRA1 inh)
O=C(CSc1nnc(CNC(=O)c2ccco2)o1)Nc1cccc(F)c1	none
CCOC(=O)/C(=N\Nc1ccccc1)P(=O)(c1ccccc1)c1ccccc1	mABHD4 FP 30 | mABHD4 conf inactive
Cc1cccc(NC(=O)C2CC(O)CN2C(=O)Oc2ccccc2)c1 (stereo not given)	none
COc1ccc2c(c1)Sc1ccccc1N2	mABHD4 FP 41 | mABHD4 conf inactive
O=C(Oc1ccc(Cl)c2cccnc12)N1CCCCC1	none
CN(C)CCNc1ncnc2c1ncn2[C@H]1CN(Cc2ccc3c(c2)OCO3)C[C@@H](CO)O1	mABHD4 FP 34 (no result: HTRA1 inh) | mABHD4 conf inactive
CC1=NN(Cc2ccccc2)C(=O)C1C(c1ccccc1)C(C#N)C#N (stereo not given)	mABHD4 FP 53 | mABHD4 conf inactive
